According to paper PMC8179362 (Chemical Science, 2021):

How the values were obtained:
NDM-1 = NDM-1 (Klebsiella pneumoniae, UniProt C7C422); experiment: Imipenem hydrolysis by purified NDM-1, competitive inhibition model; type: biochemical; conditions: for Fold more active against NDM-1 than its enantiomer / Fold more potent NDM-1 inhibitor than L-BTZ-1: ratio of Ki values
IMP-1 = IMP-1 (Serratia marcescens, UniProt P52699); experiment: Imipenem hydrolysis by purified IMP-1, competitive inhibition model; type: biochemical
Sequence of IMP-1 (P52699 19-246, looked up, species assumed): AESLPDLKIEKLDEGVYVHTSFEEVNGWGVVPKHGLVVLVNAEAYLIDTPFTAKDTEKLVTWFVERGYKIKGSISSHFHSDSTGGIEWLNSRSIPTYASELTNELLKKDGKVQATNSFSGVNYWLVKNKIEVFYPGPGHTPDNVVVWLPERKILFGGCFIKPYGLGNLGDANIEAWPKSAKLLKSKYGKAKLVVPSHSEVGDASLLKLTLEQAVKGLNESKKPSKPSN

VIM-2 = VIM-2 (Escherichia coli, UniProt Q5U7L7); experiment: Imipenem hydrolysis by purified VIM-2, competitive inhibition model; type: biochemical
[1] = biological target: E. coli cells expressing NDM-1 (Klebsiella pneumoniae, UniProt C7C422); type: cell-based
Sequence of E. coli cells expressing NDM-1 (C7C422 29-270, looked up): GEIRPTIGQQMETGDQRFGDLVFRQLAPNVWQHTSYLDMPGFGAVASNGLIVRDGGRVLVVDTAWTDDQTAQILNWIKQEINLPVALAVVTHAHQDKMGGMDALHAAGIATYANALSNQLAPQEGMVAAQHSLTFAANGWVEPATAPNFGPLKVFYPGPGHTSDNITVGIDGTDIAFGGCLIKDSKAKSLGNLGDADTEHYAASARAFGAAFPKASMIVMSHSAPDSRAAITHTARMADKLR

[2] = tested on: K. pneumoniae (1.37), NDM; experiment: Imipenem MIC, broth microdilution, clinical isolate; type: cell-based; conditions: MMTZ at constant 100 mg/L
Summary of the method: (§1)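 Clinical Enterobacterales isolates producing MBLs. Carbapenem MIC was determined for the carbapenem alone and in the presence of test compound, and the shift in MIC was assessed. Imipenem was the carbapenem for most strains. Morganellaceae strains were tested with meropenem instead, because of their intrinsic reduced susceptibility to imipenem.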

E. coli (8.68), NDM-1 = experiment: as above; type: cell-based; conditions: for MIC of imipenem (IMI) + MMTZ: E. coli (8.68), NDM-1, MMTZ at constant 100 mg/L
Summary of the method: as §1

[3] = tested on: Enterobacter spp. (42713), IMP; experiment: as above; type: cell-based; conditions: for MIC of imipenem (IMI) + MMTZ: Enterobacter spp. (42713), IMP, MMTZ at constant 100 mg/L
Summary of the method: as §1

[4] = tested on: K. pneumoniae (6907), VIM-2; experiment: as above; type: cell-based; conditions: MMTZ at constant 100 mg/L
Summary of the method: as §1

[5] = tested on: K. aerogenes (6915), VIM-2; experiment: as above; type: cell-based; conditions: MMTZ at constant 100 mg/L
Summary of the method: as §1

[6] = tested on: K. pneumoniae (5639), VIM-24; experiment: as above; type: cell-based; conditions: MMTZ at constant 100 mg/L
Summary of the method: as §1

HEK293 = experiment: Cytotoxicity, MTT assay; type: cell-based, human; conditions: 260, 355 and 530 μM, 24 hs
L929 = experiment: Cytotoxicity, MTT assay; type: cell-based, mouse; conditions: 260, 355 and 530 μM, 24 hs
VERO = experiment: Cytotoxicity, MTT assay; type: cell-based, African green monkey; conditions: 260, 355 and 530 μM, 24 hs
[7] = tested on: K. pneumoniae (LC 82), IMP-13; experiment: Imipenem MIC, broth microdilution, clinical isolate; type: cell-based; conditions: MMTZ at constant 100 mg/L
Summary of the method: as §1

[8] = tested on: clinical isolates producing MBLs; experiment: Antimicrobial susceptibility testing, statements on the whole panel; type: cell-based; conditions: MMTZ at constant 100 mg/L, Enterobacterales clinical isolates
Summary of the method: as §1

[9] = Chemical stability in PBS; type: physicochemical; conditions: PBS pH 7.2, 27 °C
[10] = tested on: P. mirabilis (UNC KPC 170), IMP; experiment: Carbapenem; type: cell-based; conditions: tested using meropenem (footnote a)
Summary of the method: as §1

Sequence of NDM-1 (C7C422 29-270, looked up, species assumed): as the sequence (C7C422 29-270, looked up) above

## CCOC(=O)[C@@]1(CS)N[C@@H](C(=O)O)CS1 [D-anti-1a, (2R,4S)-2-(ethoxycarbonyl)-2-(mercaptomethyl)thiazolidine-4-carboxylic acid]
NDM-1
  Ki: 2.5 ± 0.5 µM
IMP-1
  Ki: 1300 ± 100 nM
VIM-2
  Ki: 390 ± 40 nM
[1]
  IC50: 64 ± 5 µM
[2]
  MIC of imipenem (IMI) + MMTZ: 8 mg/L
E. coli (8.68), NDM-1
  MIC of imipenem (IMI) + MMTZ: 16 mg/L
[3]
  MIC of imipenem (IMI) + MMTZ: 8 mg/L
[4]
  MIC of imipenem (IMI) + MMTZ: 2 mg/L
[5]
  MIC of imipenem (IMI) + MMTZ: 2 mg/L
[6]
  MIC of imipenem (IMI) + MMTZ: 4 mg/L
HEK293
  Cytotoxicity (cell viability): induced a decline in cell viability percentages in almost all conditions
L929
  Cytotoxicity (cell viability): induced a decline in cell viability percentages in almost all conditions
VERO
  Cytotoxicity (cell viability): induced a decline in cell viability percentages in almost all conditions

## CCOC(=O)[C@]1(CS)N[C@H](C(=O)O)CS1 [L-anti-1a, (2S,4R)-2-(ethoxycarbonyl)-2-(mercaptomethyl)thiazolidine-4-carboxylic acid]
NDM-1
  Ki: 5.2 ± 0.7 µM
IMP-1
  Ki: 1000 ± 200 nM
VIM-2
  Ki: 380 ± 50 nM
[1]
  IC50: 54 ± 4 µM
[2]
  MIC of imipenem (IMI) + MMTZ: 8 mg/L
[7]
  MIC of imipenem (IMI) + MMTZ: 0.5 mg/L
[3]
  MIC of imipenem (IMI) + MMTZ: 16 mg/L
[4]
  MIC of imipenem (IMI) + MMTZ: 2 mg/L
[5]
  MIC of imipenem (IMI) + MMTZ: 4 mg/L
[6]
  MIC of imipenem (IMI) + MMTZ: 8 mg/L
HEK293
  Cytotoxicity (cell viability): more selectively toxic towards the HEK293 cell line

## CCOC(=O)[C@]1(CS)N[C@H](C(=O)O)C(C)(C)S1 [L-anti-1b, (2S,4R)-2-(Ethoxycarbonyl)-2-(mercaptomethyl)-5,5-dimethylthiazolidine-4-carboxylic acid]
NDM-1
  Ki: 0.44 ± 0.06 µM
  Fold more active against NDM-1 than its enantiomer: 7 fold
  Fold more potent NDM-1 inhibitor than L-BTZ-1: 12 fold
IMP-1
  Ki: 460 ± 50 nM
VIM-2
  Ki: 750 ± 90 nM
[1]
  IC50: 160 ± 10 µM
[2]
  MIC of imipenem (IMI) + MMTZ: 8 mg/L
E. coli (8.68), NDM-1
  MIC of imipenem (IMI) + MMTZ: 16 mg/L
[3]
  MIC of imipenem (IMI) + MMTZ: 8 mg/L
[4]
  MIC of imipenem (IMI) + MMTZ: 1 mg/L
[5]
  MIC of imipenem (IMI) + MMTZ: 2 mg/L
[6]
  MIC of imipenem (IMI) + MMTZ: 4 mg/L

## CCOC(=O)[C@]1(CS)N[C@@H](C(=O)O)C(C)(C)S1 [D-syn-1b, (2S,4S)-2-(Ethoxycarbonyl)-2-(mercaptomethyl)-5,5-dimethylthiazolidine-4-carboxylic acid]
NDM-1
  Fold more active against NDM-1 than its enantiomer: 13 fold
  Fold more potent NDM-1 inhibitor than L-BTZ-1: 12 fold
IMP-1
  Ki: 2000 ± 200 nM
VIM-2
  Ki: 1900 ± 100 nM
[2]
  MIC of imipenem (IMI) + MMTZ: 8 mg/L
E. coli (8.68), NDM-1
  MIC of imipenem (IMI) + MMTZ: 32 mg/L
[3]
  MIC of imipenem (IMI) + MMTZ: 8 mg/L
[4]
  MIC of imipenem (IMI) + MMTZ: 4 mg/L
[5]
  MIC of imipenem (IMI) + MMTZ: 4 mg/L
[6]
  MIC of imipenem (IMI) + MMTZ: 8 mg/L

## CCOC(=O)[C@@]1(CS)N[C@@H](C(=O)O)C(C)(C)S1 [D-anti-1b, (2R,4S)-2-(Ethoxycarbonyl)-2-(mercaptomethyl)-5,5-dimethylthiazolidine-4-carboxylic acid]
NDM-1
  Ki: 3.1 ± 0.3 µM
IMP-1
  Ki: 930 ± 80 nM
VIM-2
  Ki: 900 ± 100 nM
[1]
  IC50: 210 ± 10 µM
[2]
  MIC of imipenem (IMI) + MMTZ: 8 mg/L
E. coli (8.68), NDM-1
  MIC of imipenem (IMI) + MMTZ: 16 mg/L
[3]
  MIC of imipenem (IMI) + MMTZ: 8 mg/L
[4]
  MIC of imipenem (IMI) + MMTZ: 1 mg/L
[5]
  MIC of imipenem (IMI) + MMTZ: 2 mg/L
[6]
  MIC of imipenem (IMI) + MMTZ: 1 mg/L
[8]
  Reduction in MIC values of imipenem: up to 16 fold
[9]; 6 h
  Degradation in PBS by LCMS: did not hydrolyse to penicillamine and the main degradation product was the disulphide derivative
[9]; after 6 hours
  Intact MMTZ remaining: 88%

## CCOC(=O)[C@@]1(CS)N[C@H](C(=O)O)C(C)(C)S1 [L-syn-1b, (2R,4R)-2-(Ethoxycarbonyl)-2-(mercaptomethyl)-5,5-dimethylthiazolidine-4-carboxylic acid]
NDM-1
  Ki: 8 ± 1 µM
IMP-1
  Ki: 6000 ± 600 nM
VIM-2
  Ki: 3600 ± 400 nM
[1]
  IC50: 230 ± 30 µM
E. coli (8.68), NDM-1
  MIC of imipenem (IMI) + MMTZ: 32 mg/L
[7]
  MIC of imipenem (IMI) + MMTZ: 1 mg/L
[3]
  MIC of imipenem (IMI) + MMTZ: 16 mg/L
[4]
  MIC of imipenem (IMI) + MMTZ: 4 mg/L
[5]
  MIC of imipenem (IMI) + MMTZ: 4 mg/L
[6]
  MIC of imipenem (IMI) + MMTZ: 8 mg/L

## C[C@@H](O)[C@H]1C(=O)N2C(C(=O)O)=C(SCCN=CN)C[C@H]12 [IMI, imipenem, reference compound]
E. coli (8.68), NDM-1; Escherichia coli, read-out: MIC of imipenem (IMI) alone
  MIC: 64 µg/mL
[3]; Enterobacter, read-out: MIC of imipenem (IMI) alone
  MIC: 16 µg/mL
[10]
  MIC of carbapenem alone (column IMI): 16 mg/L
